ChEMBL document CHEMBL3875165, “Novel broad-spectrum and long-acting parenteral cephalosporins having an acyl cyanamide moiety at the C-3 terminal: Synthesis and structure-activity relationships” (Eur J Med Chem, 2016)

How the values were obtained:
[1] = AUC (0 to infinity) in monkey at 20 mg/kg, iv administered as bolus dose by HPLC method; assay type: ADME, organism-based, Macaca mulatta; parameters: dose 20 mg/kg, time infinity, route intravenous; conditions: rhesus monkey, in vivo
In short: (§1)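 Three monkeys per group received a single iv bolus of 20 mg/kg (1 mL/kg). Plasma levels were measured by HPLC. AUC0-∞, CLtot and T1/2 came from a 2-compartment fit.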

[2] = Half life in monkey at 20 mg/kg, iv administered as bolus dose by HPLC method; assay type: ADME, organism-based, Macaca mulatta; conditions: rhesus monkey, in vivo; in short: as §1
[3] = Total clearance in monkey at 20 mg/kg, iv administered as bolus dose by HPLC method; assay type: ADME, organism-based, Macaca mulatta; conditions: rhesus monkey, in vivo; in short: as §1
[4] = Protein binding in ICR mouse plasma after 30 mins by ultra-filtration method; assay type: ADME, cell-free; conditions: read-out: PPB (converted)
In short: (§2)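 Mouse or monkey plasma was adjusted to pH 7 with CO2 and spiked with compound to a final 10 µg/ml. It was incubated 30 min at 37 °C, then ultrafiltered by centrifugation at 3200 rpm for 30 min at 25 °C. Free drug in the filtrate was measured by bioassay to give the bound fraction.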

[5] = Protein binding in cynomolgus monkey plasma after 30 mins by ultra-filtration method; assay type: ADME, cell-free, Macaca fascicularis; conditions: read-out: PPB (converted); in short: as §2
Staphylococcus aureus = test: Antibacterial activity against Staphylococcus aureus SMITH after 20 hrs by agar dilution method; assay type: functional
In short: (§3)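 Agar dilution MIC on Sensitivity Disk Agar-N with 2-fold serial drug dilutions. Overnight Mueller Hinton broth cultures were diluted to about 10^6 CFU/mL, and 1 µL spots were applied. Plates were incubated 20 h at 37 °C before scoring.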

Streptococcus pneumoniae [6] = test: Antibacterial activity against penicillin-resistant Streptococcus pneumoniae SR16675 after 20 hrs by agar dilution method; assay type: functional; conditions: SR16675, 20 h
In short: (§4)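 Agar dilution on Sensitivity Disk Agar-N. Overnight Mueller Hinton broth cultures were diluted to about 10^6 CFU/mL, and 1 µL spots were placed on agar plates holding 2-fold serial dilutions of antibiotic. Plates were incubated 20 h at 37 °C and then MICs were scored.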

Streptococcus pneumoniae [7] = test: Antibacterial activity against penicillin-resistant Streptococcus pneumoniae SR16750 after 20 hrs by agar dilution method; assay type: functional; conditions: SR16750, 20 h; in short: as §4
Haemophilus influenzae [8] = test: Antibacterial activity against beta-lactamase non-producing penicillin-resistant Haemophilus influenzae SR11435 after 20 hrs by agar dilution method; assay type: functional; conditions: SR11435, 20 h; in short: as §4
Haemophilus influenzae [9] = test: Antibacterial activity against beta-lactamase non-producing penicillin-resistant Haemophilus influenzae SR24106 after 20 hrs by agar dilution method; assay type: functional; conditions: SR24106, 20 h; in short: as §4
Moraxella catarrhalis = test: Antibacterial activity against Moraxella catarrhalis SR24290 after 20 hrs by agar dilution method; assay type: functional; conditions: SR24290, 20 h; in short: as §3
Escherichia coli = test: Antibacterial activity against Escherichia coli NIHJ JC-2 after 20 hrs by agar dilution method; assay type: functional; conditions: NIHJ JC-2, 20 h; in short: as §3
[10] = Half life in mouse at 20 mg/kg, iv administered as bolus dose by band-culture bioassay; conditions: in vivo
[11] = Total clearance in mouse at 20 mg/kg, iv administered as bolus dose by band-culture bioassay; conditions: in vivo
[12] = AUC (0 to infinity) in mouse at 20 mg/kg, iv administered as bolus dose by band-culture bioassay; conditions: in vivo

SMILES	AUC [1] [ng·h/mL]	half-life [2] [h]	clearance [3] [mL/min/kg]	fraction unbound at 0.5 h [4]	fraction unbound at 0.5 h [5]	MIC (Staphylococcus aureus) [µg/mL]	MIC (Streptococcus pneumoniae [6]) [µg/mL]	MIC (Streptococcus pneumoniae [7]) [µg/mL]	MIC (Haemophilus influenzae [8]) [µg/mL]	MIC (Haemophilus influenzae [9]) [µg/mL]	MIC (Moraxella catarrhalis) [µg/mL]	MIC (Escherichia coli) [µg/mL]	half-life [10] [h]	clearance [11] [mL/min/kg]	AUC(0-inf) [12] [ng·h/mL]
CCO/N=C(\C(=O)N[C@@H]1C(=O)N2C(C(=O)[O-])=C(/C=C/C[n+]3ccc(-c4c[nH]c(/C([O-])=N/C#N)c4C)cc3)CS[C@H]12)c1csc(N)n1.[Na+]	42200	5.19	0.4	0.54	0.16	0.25	0.125	0.125	0.063	0.125	4	0.125	0.86	15.2	22000
CCO/N=C(\C(=O)N[C@@H]1C(=O)N2C(C(=O)[O-])=C(/C=C/C[n+]3ccc(-c4cc(/C([O-])=N/C#N)on4)cc3)CS[C@H]12)c1csc(N)n1.[Na+]	59800	5.14	0.29	0.78	0.06	0.5	0.25	0.25	0.063	0.125	0.5	0.125	0.85	22.6	14800
CCO/N=C(\C(=O)N[C@@H]1C(=O)N2C(C(=O)[O-])=C(/C=C/C[n+]3ccc(-c4c[nH]c(/C([O-])=N/C#N)c4)cc3)CS[C@H]12)c1csc(N)n1.[Na+]	20200	4.25	0.84	0.75	0.3	0.25	0.125	0.25	0.063	0.125	8	0.125	0.93	18.9	17600
CCO/N=C(\C(=O)N[C@@H]1C(=O)N2C(C(=O)[O-])=C(/C=C/C[n+]3ccc(-c4cc(/C([O-])=N/C#N)n(C)c4)cc3)CS[C@H]12)c1csc(N)n1.[Na+]	32100	4.08	–	0.67	0.23	0.5	0.25	0.5	0.063	0.125	8	0.25	0.87	12.8	26000
CCO/N=C(\C(=O)N[C@@H]1C(=O)N2C(C(=O)[O-])=C(/C=C/C[n+]3ccc(-c4cc(/C([O-])=N/C#N)n(C)n4)cc3)CS[C@H]12)c1csc(N)n1.[Na+]	21800	2.96	0.81	0.59	0.41	0.5	0.125	0.5	0.063	0.25	8	0.25	0.82	13.2	21300
CCO/N=C(\C(=O)N[C@@H]1C(=O)N2C(C(=O)[O-])=C(/C=C\C[n+]3ccc(-c4cc(/C([O-])=N/C#N)[nH]n4)cc3)CS[C@H]12)c1csc(N)n1.[Na+]	–	–	–	–	–	0.25	0.5	1	0.25	0.5	1	0.125	–	–	–
CCO/N=C(\C(=O)N[C@@H]1C(=O)N2C(C(=O)[O-])=C(/C=C/C[n+]3ccc(-c4cc(/C([O-])=N/C#N)[nH]n4)cc3)CS[C@H]12)c1csc(N)n1.[Na+]	35400	4.43	0.48	0.75	0.27	0.25	0.125	0.25	0.063	0.125	2	0.125	1.03	19.2	17400
CCO/N=C(\C(=O)N[C@@H]1C(=O)N2C(C(=O)[O-])=C(/C=C/C[n+]3ccc(-c4csc(/C([O-])=N/C#N)c4)cc3)CS[C@H]12)c1csc(N)n1.[Na+]	25900	4.67	0.66	0.63	0.36	0.25	0.125	0.25	0.063	0.125	2	0.125	0.75	11	30400
